# Screening data: PubChem BioAssay, The Scripps Research Institute Molecular Screening Center
# This is a sample that favours compounds with a hit; in the whole collection about 4.2% have one here.
# CHO parental Ca = counter-screen: ATP calcium response change in parental CHO cells; AID 463079; 0.63% of 330,000 active; parental CHO-K1, ATP-induced calcium, Fluo-8 fluorescence; inhibition, % at 5.6 µM;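 active means inhibition above that plate's mean sample inhibition plus 3 SD, cut at about 26% in these data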;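 further: 0% = ATP-challenged DMSO wells and 100% = DMSO wells without ATP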
#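 Test system: untransfected parental CHO cell line; also added: ATP stimulus; dosing: 5.6 µM, single dose; signal: calcium-sensitive Fluo-8 fluorescence; measure: percent inhibition of ATP-evoked calcium rise, normalized to controls; benchmarks: low control ATP plus DMSO, high control DMSO only; replication: one well per compound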
# TAAR1 agonist = agonists of human TAAR1; Q96RJ0; CHO RD-HGA16 TAAR1, Fluo-8 calcium fluorescence; vehicle wells 0%, saturating PEA agonist 100%; activation, % at 3 µM; 0.99% of 360,000 active;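 active means activation above the mean activation of all test compounds in the run plus 3 SD, cut at about 38% in these data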
#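 Assay system: CHO-derived RD-HGA16 cells with stable Gα16 and human TAAR1; timing: 17-24 h seeding, 75 min 37 °C dye, 30 min RT; read-out: % activation from peak over basal fluorescence ratio, DMSO-to-PEA scaled; measured by: kinetic Fluo-8 calcium fluorescence; benchmarks: low control DMSO, high control PEA (EC100); doses: 3 µM single concentration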
# OX1R antag-1 = antagonists of human orexin 1 receptor (OX1R); O43613; OX1R-expressing cells, FRET antagonist read-out; inhibition, % at 6.6 µM; 1.8% of 330,000 active; AID 485270; in the data active means inhibition mostly above about 38%, no sharp cut-off; inactive means mostly below about 40%;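 further: 0% = agonist challenge alone and 100% = reference antagonist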
# Target sequence (O43613 whole entry, looked up): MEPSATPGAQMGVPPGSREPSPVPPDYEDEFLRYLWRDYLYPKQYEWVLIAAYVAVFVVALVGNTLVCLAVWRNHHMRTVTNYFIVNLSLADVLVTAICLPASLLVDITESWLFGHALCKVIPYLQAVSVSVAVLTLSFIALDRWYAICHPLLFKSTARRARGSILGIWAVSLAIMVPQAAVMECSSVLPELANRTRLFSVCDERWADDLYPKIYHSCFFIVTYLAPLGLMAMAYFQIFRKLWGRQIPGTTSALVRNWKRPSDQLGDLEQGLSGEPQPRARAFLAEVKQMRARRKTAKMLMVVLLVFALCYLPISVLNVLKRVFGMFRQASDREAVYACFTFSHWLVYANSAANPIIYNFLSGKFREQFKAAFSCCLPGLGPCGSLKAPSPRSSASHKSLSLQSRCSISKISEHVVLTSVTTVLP
# OX1R antag-2 = blocks the human orexin 1 receptor; O43613; CHO/OX1R cells, Fluo-8 calcium fluorescence, orexin A; inhibition, % at 5 µM; 0.43% of 330,000 active;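 active means inhibition above its plate's threshold, mean inhibition of all tested compounds on the plate plus 3 SD, cut at about 37% in these data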;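 further: 0% = orexin A challenge wells and 100% = SB-334867-A antagonist wells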
# GalR3 antagonist = blocks the human galanin receptor 3. 0.44% of 360,000 active. HEK293 GalR3-CNG cAMP membrane potential fluorescence; galR3 body fused to GalR1 C-terminus. O60755. inhibition, % at 3 µM;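 active means inhibition above the screen-wide average plus 3 SD, cut at about 13% in these data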;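 further: forskolin and galanin both at EC90 stimulate the cells; cAMP rise reported by CNG channel membrane potential dye signal; 0% = forskolin plus galanin with DMSO and 100% = forskolin alone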
# Target sequence (O60755 1-299 limits assumed): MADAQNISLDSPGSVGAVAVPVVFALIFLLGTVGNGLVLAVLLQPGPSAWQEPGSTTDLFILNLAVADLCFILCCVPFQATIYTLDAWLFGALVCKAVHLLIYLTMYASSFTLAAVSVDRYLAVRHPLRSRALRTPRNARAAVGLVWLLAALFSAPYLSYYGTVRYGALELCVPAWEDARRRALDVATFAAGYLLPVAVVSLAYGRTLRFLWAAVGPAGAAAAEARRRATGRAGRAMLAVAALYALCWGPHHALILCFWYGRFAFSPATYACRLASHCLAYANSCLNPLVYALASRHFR
# TAAR1 antag = human TAAR1 antagonism; Q96RJ0; CHO RD-HGA16 TAAR1, Fluo-8 calcium fluorescence, antagonist; inhibition, % at 3 µM; 1.5% of 360,000 active; AID 624466;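 active means inhibition above a per-plate cutoff, the mean inhibition of test compounds on that plate plus 3 SD, cut at about 49% in these data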;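 further: 0% = DMSO plus EC80 beta-PEA response and 100% = DMSO alone without agonist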
#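 Test system: RD-HGA16 CHO cells with stable hTAAR1 and Gα16 / Probe or stimulus: EC80 β-phenethylamine stimulus / Times: seeding 17-24 h prior, 75-min 37 °C, 30-min RT dye loading / Detection: Fluo-8 calcium-sensitive fluorescence / Read-out basis: % inhibition scaled between DMSO and EC80 PEA controls / Repeats: singlicate, one well per test compound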
# OX1R HTRF conf = confirmation of human orexin 1 receptor antagonists, HTRF format; OX1R-expressing cells, HTRF antagonist assay; shares compounds with OX1R antag-1; AID 492964; inhibition, % at 6.6 µM; 49% of 1,800 active; in the data active means inhibition above about 55%;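 further: CHO cells expressing OX1R stimulated with orexin A at about EC80; 0% = agonist challenge alone and 100% = reference antagonist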
# CHO-K1 HTRF = counter-screen for OX1R antagonists: effect in parental CHO-K1 cells; shares compounds with OX1R antag-1; 48% of 1,800 active; AID 493232; inhibition, % at 6.6 µM; HTRF counterscreen; in the data active means inhibition above about 17%;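 further: 0% = agonist challenge with vehicle and 100% = vehicle alone without agonist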
# An asterisk follows results filed as active; x = no result shown.
SMILES,CHO parental Ca,TAAR1 agonist,OX1R antag-1,OX1R antag-2,GalR3 antagonist,TAAR1 antag,OX1R HTRF conf,CHO-K1 HTRF
Cc1cc(=O)oc2cc(Oc3ccc([N+](=O)[O-])cc3[N+](=O)[O-])ccc12,-1.5,-0.9,88.6*,-11.1,0.7,9.7,59.0*,70.8*
c1ccc2c(c1)oc1c(NCc3ccc4c(c3)OCO4)ncnc12,18.6,x,88.5*,28.9,x,x,81.8*,4.0
CN(C)S(=O)(=O)c1ccc(NC(=O)c2cc(-c3cccs3)nc3ccccc23)cc1,7.8,17.9,14.0,7.5,-3.9,41.9,x,x
O=C(Nc1ccccc1)c1nc[nH]c1C(=O)N1CCc2ccccc2C1,-26.5,4.3,11.7,-20.8,-7.1,7.7,x,x
O=[N+]([O-])c1ccc(C[n+]2cccc3ccc4cccnc4c32)cc1,-13.4,2.3,137.5*,0.4,-3.0,-4.4,44.5,56.3*
O=C(C1=COCCO1)N1CCN(c2nc3ccc([N+](=O)[O-])cc3s2)CC1,19.6,2.0,15.7,-8.6,-3.3,-0.8,x,x
COc1ccc(-c2nc3ncccc3o2)cc1NC(=O)c1cccs1,-17.2,9.0,19.7,-26.1,-6.9,-15.8,x,x
Cc1occc1C(=O)NCCc1cccc(Cl)c1,-14.4,3.5,21.5,-17.3,-0.9,1.2,x,x
O=C(COc1ccc(Cl)cc1)Nc1ncc([N+](=O)[O-])s1,x,3.4,x,x,-0.1,-19.3,x,x
CCN(CC(=O)Nc1ccccc1C(F)(F)F)C(=O)CCc1nc2ccccc2c(=O)[nH]1,-9.5,0.5,81.6*,12.6,-4.8,-8.5,46.1,-0.8
Cc1cccnc1-n1c(CCN2C(=O)c3ccccc3C2=O)nc2ccccc2c1=O,-19.1,5.9,91.7*,25.5,0.1,2.9,84.6*,1.9
CC/C(C)=N\N=C\c1c(O)n(CC)c2cc(C3=NNC(=O)CC3)ccc12,-12.9,x,88.2*,-7.4,x,x,20.6,14.0
CCCN(C(=O)COC(=O)CSc1ccc(C(N)=O)cc1[N+](=O)[O-])C1CCS(=O)(=O)C1 (configuration not stated),x,2.4,x,x,-2.6,-23.6,x,x
O=C1c2ccccc2C(=O)c2c1cccc2N1CCOCC1,-16.3,3.6,81.2*,-23.0,-1.4,-2.1,42.6,33.8*
Cc1ccn2cc(-c3cccc(NS(C)(=O)=O)c3)nc2c1,-5.7,5.2,25.7,-22.7,-3.5,4.5,x,x
CCCn1c(N)nc2ccccc21,-15.2,2.6,12.2,-30.9,-3.3,5.1,x,x
Oc1ccccc1CNc1cccc2cccnc12,-10.1,0.4,120.3*,-19.9,-4.5,-11.0,29.1,10.7
CCN(CC)c1ccc(NC(=O)c2ccc3c(c2)c(C)c(C)n3C)cc1,-9.3,6.6,78.2*,-3.6,-6.5,6.0,51.2,14.4
O=C(CCl)NCCN1C(=O)S/C(=C\c2cccnc2)C1=O,6.0,7.3,49.4,-6.1,-2.3,3.0,x,x
C/C(=N/NC(=O)c1nnn(-c2nonc2N)c1-c1ccccc1)c1ccc2c(c1)OCO2,-4.2,27.0,12.7,-5.1,-3.2,22.2,x,x
Cc1nn2c3ccccc3nc2c2ccccc12,-11.3,2.0,87.7*,25.0,-3.1,-1.2,82.8*,-12.1
O=C(c1ccccc1)N(Cc1cccs1)C1CCS(=O)(=O)C1 (configuration not stated),-12.6,13.4,9.2,1.8,-2.3,-3.0,x,x
Cn1c(=O)c(=O)n(C)c2cc([N+](=O)[O-])c([N+](=O)[O-])cc21,-6.1,6.7,115.5*,0.3,-0.5,-35.3,42.6,62.7*
O=C(Nc1ccc(Cl)cc1)c1ccc(OCC2CCCO2)cc1 (configuration not stated),-9.2,3.4,5.9,-1.4,-5.8,-14.0,x,x
O=C(Nc1ccc(OCc2ccccc2)cc1)c1cccs1,14.9,7.4,16.9,-13.4,-7.2,24.5,x,x
SMILES,CHO parental Ca,TAAR1 agonist,OX1R antag-1,OX1R antag-2,GalR3 antagonist,TAAR1 antag,OX1R HTRF conf,CHO-K1 HTRF
CCc1ccc(/C(C)=N/NC(=O)CNC(=O)/C=C/c2ccco2)cc1,-1.3,x,23.0,-10.7,x,x,x,x
CNC1=C(N(C(C)=O)c2ccc(Br)cc2)C(=O)c2ccccc2C1=O,-16.3,-0.9,104.7*,-22.8,-4.8,0.0,55.0*,96.6*
Cn1c(-c2ccccc2)cnc1SCC(=O)NCc1ccco1,0.3,6.9,8.8,3.7,-3.2,0.8,x,x
CN(C)CCCNc1oc(/C=C/c2ccccc2)nc1C#N,-14.4,1.5,14.1,-15.6,-2.3,-31.2,x,x
Cc1c(Cl)cccc1NC(=O)c1cc(-c2ccco2)on1,0.7,-1.3,23.6,-4.6,-8.5,-16.2,x,x
CC(C)N(C(=O)Cn1cnc2cc([N+](=O)[O-])ccc2c1=O)C(C)C,-9.6,x,141.4*,-12.3,x,x,44.0,92.7*
COCCn1c(SCC(=O)Nc2nc3ccccc3s2)nnc1-c1ccoc1C,-19.6,11.2,81.2*,-9.0,0.2,-10.7,36.6,3.3
Cc1ccc2nsnc2c1S(=O)(=O)NCc1ccncc1,-10.1,11.8,102.6*,-12.5,-0.2,-18.2,30.7,36.9*
Cc1cc(NC(=S)N(CCCN2CCN(C)CC2)Cc2ccco2)ccc1Cl,-13.7,3.1,8.4,-15.6,2.1,-1.9,x,x
CC1(Cc2ccc3ccccc3n2)C(=O)Nc2ccc(OC(F)(F)F)cc21 (configuration not stated),x,1.0,x,x,-4.7,-6.1,x,x
O=C(CSc1nc2ccccc2[nH]1)Nc1cc(C(F)(F)F)ccc1N1CCOCC1,-15.6,3.5,86.7*,25.6,-4.5,5.5,52.6,0.7
CCCN(CCC)CCCNC(=O)c1cc2cc3ccc(OC)cc3nc2o1,-7.0,7.9,123.0*,-14.5,-4.2,-13.0,35.5,58.3*
O=C1c2ccccc2C(=O)N1Cc1ccco1,-7.3,0.3,12.5,-6.5,-1.2,11.3,x,x
CCOCCCn1c(=N)c(C(N)=S)cc2c(=O)n3cccc(C)c3nc21,-25.5,2.8,86.8*,-12.8,-2.1,3.5,47.5,42.3*
N#CC(C#N)=c1ccc2c(c1)NC1(CCCCC1)N=2,-8.1,6.7,191.3*,-4.3,-1.0,-9.4,52.2,58.2*
